Test results as given in ChEMBL document CHEMBL3792331, “Identification and synthesis of potent and selective pyridyl-isoxazole based agonists of sphingosine-1-phosphate 1 (S1P1)” (Bioorg Med Chem Lett, 2016).

How the values were obtained:
[1] = Plasma concentration Lewis rat at 1 mg/kg, po after 24 hrs; assay type: ADME, organism-based
How it was run: (§1)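 Lewis rats given 1.0 mg/kg orally as solution or suspension in vehicle. Plasma drug concentration measured in blood drawn at 4 h and 24 h; 4 h/24 h ratio taken from these values.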

Plasma = assay: Ratio of plasma concentration Lewis rat at 1 mg/kg, po after 4 hrs to plasma concentration Lewis rat at 1 mg/kg, po after 24 hrs; assay type: ADME, organism-based; settings: in vivo; how it was run: as §1
Rattus norvegicus [2] = assay: Reduction in circulating lymphocytes in Lewis rat at 1 mg/kg, po after 24 hrs; assay type: functional
How it was run: (§2)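 Healthy Lewis rats dosed orally with test article as solution or suspension in vehicle, or vehicle alone. Blood drawn at 4 h and 24 h. Circulating lymphocyte percentage measured by hematology analyzer, expressed as reduction versus the vehicle group. Group average, n = 3–4.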

[3] = Plasma concentration Lewis rat at 1 mg/kg, po after 4 hrs; assay type: ADME, organism-based; how it was run: as §1
[4] = Selectivity index, ratio of EC50 for agonist activity at human S1P3 receptor expressed in EDG3-Ga15-bla HEK293T cell membranes to EC50 for agonist activity at human S1P1 receptor expressed in CHO cell membranes; assay type: cell-based
How it was run: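 S1P3/S1P1 ratio of GTPγ[35S] EC50s. Membranes from EDG3-Ga15-bla HEK293T (S1P3) or S1P1/CHO cells, […], 0.2 nM final [35S]GTP. HEPES pH 7.5 buffer with MgCl2, NaCl, EGTA, DTT, GDP, BSA and saponin. 45 min at room temperature, filtration read-out. Each EC50 taken at 50% of the compound's own Ymax.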

Rattus norvegicus [5] = assay: Reduction in circulating lymphocytes in Lewis rat at 1 mg/kg, po after 4 hrs; assay type: functional; how it was run: as §2

## CCCc1c(-c2nc(-c3ccc(CN4CC(C(=O)O)C4)cc3)no2)noc1-c1ccccn1
[1]
  concentration at 24 h: 9.9 nM
Plasma
  Ratio: 30
Rattus norvegicus [2]
  inhibition in vivo at 1 mg/kg: 53%
[3]
  concentration at 4 h: 292 nM
[4]
  Ratio EC50: 2500
Rattus norvegicus [5]
  inhibition in vivo at 1 mg/kg: 81%
